{"data": "Measurements from different studies", "target": "Death-associated protein kinase 2 (DAPK2, Homo sapiens, UniProt Q9UIK4)", "note": "Compare with care: the assays were run in different laboratories."}
{"SMILES": "COc1ccnn2ncc(-c3ccnc(N(C)C)n3)c12", "read-out": "binding", "tested at": "1 µM", "remaining binding [%]": 91}
{"SMILES": "FC(F)(F)Oc1cccc(-c2cnc3ccc(-c4ccncc4)nn23)c1", "read-out": "cell-free assay", "method": "competition with immobilised ligand", "tested at": "5 µM", "remaining binding [%]": 66}
{"SMILES": "O=C(Nc1c[nH]nc1C(=O)NC1CCNCC1)c1cc(F)cc(F)c1", "read-out": "binding", "method": "competition with immobilised ligand", "tested at": "1 µM", "remaining binding [%]": 100}
{"SMILES": "CN(C)C(=O)Cn1cc(-c2nc(C3(c4ccc(-c5cnc(N)nc5)cc4)CC3)no2)cn1", "read-out": "cell-free assay", "method": "competition with immobilised ligand", "tested at": "1 µM", "remaining binding [%]": 86}
{"SMILES": "CNC(=O)[C@@H]1CC[C@@H](n2c(-c3ccc4cnccc4c3)nc3ccc(C(=O)NCc4cccc(C(N)=O)c4)cc32)C1", "read-out": "binding", "method": "competition with immobilised ligand", "tested at": "1 µM", "remaining binding [%]": 100}
{"SMILES": "O=C(c1ccc(Nc2nccc(-c3cc4ccccc4s3)n2)cc1)N1CCC(N2CCCC2)CC1", "read-out": "binding", "method": "competition with immobilised ligand", "tested at": "1 µM", "remaining binding [%]": 19}
{"SMILES": "Nc1ncc2c(n1)-c1c([nH]c3ccc(C#CC4CC4)cc13)CCCC2", "read-out": "binding", "method": "competition with immobilised ligand", "tested at": "1 µM", "remaining binding [%]": 100}
{"SMILES": "Cc1c(NC(=O)c2cc(C(N)=O)nc3cc(F)ccc23)c(C(F)(F)F)nn1Cc1ccc(C#N)cc1", "read-out": "cell-free assay", "method": "competition with immobilised ligand", "tested at": "1 µM", "remaining binding [%]": 99}
{"SMILES": "C[C@H]1CCN(c2nccc(-c3cnn4ncccc34)n2)C1", "read-out": "binding", "tested at": "1 µM", "remaining binding [%]": 72}
{"SMILES": "COc1ncc2cc3ccccc3nc2c1C#N", "read-out": "cell-free assay", "method": "competition with immobilised ligand", "tested at": "5 µM", "remaining binding [%]": 97}
{"SMILES": "CN(C)c1nccc(-c2cnn3ncccc23)n1", "read-out": "binding", "tested at": "1 µM", "remaining binding [%]": 90}
{"SMILES": "Nc1c(C(=O)NCc2ccc(C(=O)NCCCC3CCCCC3)cc2)cnn1-c1ccccc1", "read-out": "cell-free assay", "method": "competition with immobilised ligand", "tested at": "0.1 µM", "remaining binding [%]": 100}
{"SMILES": "COc1cnc(Nc2cccc(S(N)(=O)=O)c2)nc1N1CCN(c2ccccc2)CC1", "read-out": "binding", "method": "competition with immobilised ligand", "tested at": "1 µM", "remaining binding [%]": 78}
{"SMILES": "C[C@H](NC(=O)c1cnc2n1[C@](C)(Cc1ccc(C#N)cc1)C(=O)N2c1cc(Cl)c(F)c(Cl)c1)C(=O)NC1(c2ccccn2)CC1", "read-out": "cell-free assay", "method": "competition with immobilised ligand", "tested at": "1 µM", "remaining binding [%]": 100}
{"SMILES": "CN(C)c1ncc(F)c(-c2cnn3ncccc23)n1", "read-out": "binding", "tested at": "1 µM", "remaining binding [%]": 69}
{"SMILES": "O=C(c1ccc(Nc2ncc(Cl)c(-c3ccc(Cl)s3)n2)cc1)N1CCC(N2CCCC2)CC1", "read-out": "binding", "method": "competition with immobilised ligand", "tested at": "1 µM", "remaining binding [%]": 29}
{"SMILES": "N[C@@H]1CCN(c2nccc(-c3cnn4ncccc34)n2)C1", "read-out": "binding", "tested at": "1 µM", "remaining binding [%]": 100}
{"SMILES": "Cn1nc(C(F)(F)F)cc1-c1cnc(N2CCc3cc(S(=O)(=O)Nc4c(F)cc(Cl)cc4F)cc(N4CCCC4=O)c32)nc1", "read-out": "cell-free assay", "method": "competition with immobilised ligand", "tested at": "1 µM", "remaining binding [%]": 94}
{"SMILES": "CN(c1nccc(-c2cnn3ncccc23)n1)C1CC1", "read-out": "binding", "tested at": "1 µM", "remaining binding [%]": 76}
{"SMILES": "Cc1cnc(Nc2ccc(C(=O)N3CCC(N4CCCC4)CC3)cc2)nc1-c1cc2ccccc2s1", "read-out": "binding", "method": "competition with immobilised ligand", "tested at": "1 µM", "remaining binding [%]": 8.9}
{"SMILES": "F[C@@H]1CCN(c2nccc(-c3cnn4ncccc34)n2)C1", "read-out": "binding", "tested at": "1 µM", "remaining binding [%]": 100}
{"SMILES": "CCS(=O)(=O)c1cc2cc(C[C@](O)(CC(C)(C)c3ccc(F)cc3C(N)=O)C(F)(F)F)[nH]c2cn1", "read-out": "cell-free assay", "method": "competition with immobilised ligand", "tested at": "1 µM", "remaining binding [%]": 90}
